Source: PubChem
An excerpt weighted towards active compounds, which were near 1.8% of everything screened.
CHRM5 PAM: positive allosteric modulators of human muscarinic M5 receptor. P08912. CHO-K1 hM5, Fluo-8 calcium, ACh EC20 PAM; 0% = ACh EC20, 100% = ACh EC100. activation, % at 3 µM. 360,000 compounds, 0.3% hits;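 active = activation above the run cutoff, the mean activation of all test compounds plus 3 SD, cut at about 18% in these data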
Target sequence (P08912 whole entry, looked up): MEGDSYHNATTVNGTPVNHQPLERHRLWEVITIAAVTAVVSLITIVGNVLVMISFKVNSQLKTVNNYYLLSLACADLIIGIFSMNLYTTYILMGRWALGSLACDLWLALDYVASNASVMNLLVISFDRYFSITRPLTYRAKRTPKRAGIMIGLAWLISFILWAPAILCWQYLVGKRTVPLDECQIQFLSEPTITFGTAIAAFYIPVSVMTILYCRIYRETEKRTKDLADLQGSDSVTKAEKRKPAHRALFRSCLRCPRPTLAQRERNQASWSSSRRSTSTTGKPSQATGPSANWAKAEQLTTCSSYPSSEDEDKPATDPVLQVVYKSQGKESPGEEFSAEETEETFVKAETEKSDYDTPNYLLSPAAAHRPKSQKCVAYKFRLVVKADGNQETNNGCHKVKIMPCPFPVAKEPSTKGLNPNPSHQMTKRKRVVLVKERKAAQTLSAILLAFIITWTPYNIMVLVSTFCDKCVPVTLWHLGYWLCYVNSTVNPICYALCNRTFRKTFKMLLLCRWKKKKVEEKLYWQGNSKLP
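System: CHO-K1 cell line with stable human muscarinic M5 receptor expression | Also added: EC20 acetylcholine as agonist stimulus | Compound: One concentration, 3 µM final (nominal) | Timing: Fluo-8 loading 80 min at 37 °C plus 30 min room temperature | Measured by: Fluo-8 calcium dye fluorescence, kinetic read | Read-out basis: % activation, ACh-normalized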
M4 PAM: CHRM4 positive allosteric modulation; P08173; CHO-K1 hM4/Gqi5, Fluo-8 calcium fluorescence, ACh EC20; 0% = ACh EC20, 100% = maximal ACh; activation, % at 3 µM; 360,000 compounds, 0.4% hits;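 active = activation above its plate's cutoff, the mean activation of sample wells plus 3 SD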
CHRM5 antagonist: blocks acetylcholine activation of human M5 receptor; CHO-hM5 cells, Fluo-8 calcium fluorescence, ACh EC80; inhibition, % at 3 µM; 360,000 compounds, 0.59% hits; P08912;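 active = inhibition above a per-plate cutoff, the mean of that plate's test compounds plus 3 SD, cut at about 27% in these data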;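 note: 0% = acetylcholine EC80 with DMSO and 100% = DMSO without agonist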
CHRM4 antagonist: CHRM4 antagonism in calcium assay. P08173. CHO-hM4 cells, ACh EC80, Fluo-8 calcium fluorescence. inhibition, % at 3 µM. 360,000 compounds, 0.73% hits;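 active = inhibition above its plate's cutoff, the mean inhibition of sample wells plus 3 SD, cut at about 27% in these data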;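 note: 0% = acetylcholine EC80 with DMSO and 100% = DMSO without agonist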
CHRM5 agonist: agonists of human muscarinic M5 receptor (CHRM5). activation, % at 3 µM. CHO-K1 hM5 cells, Fluo-8 calcium fluorescence; 0% DMSO wells, 100% maximal acetylcholine response. AID 624037. 360,000 compounds, 0.19% hits. P08912;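 active = activation above the run's mean over test compounds plus 3 SD, cut at about 23% in these data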;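 note: signal is peak over basal fluorescence ratio across the kinetic read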
M4 ag: agonists of human muscarinic M4 receptor (CHRM4); P08173; CHO-K1 hM4/Gqi5, Fluo-8 calcium fluorescence; vehicle 0%, full acetylcholine response 100%; activation, % at 3 µM; 360,000 compounds, 0.14% hits;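 active = activation above the run mean over all test wells plus 3 SD, cut at about 32% in these data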;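 note: peak over basal fluorescence ratio per well then scaled between controls; 0% = DMSO wells and 100% = acetylcholine at EC100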
Active calls of the source: *; + = active, no number.

SMILES	CHRM5 PAM	M4 PAM	CHRM5 antagonist	CHRM4 antagonist	CHRM5 agonist	M4 ag
Cc1cccc(CNC(=O)C2CCC(=O)N(Cc3ccccc3F)C2)n1 (stereo unspecified)	2	21*	-1	-7	-4	1
COc1ccc(C(=O)NNC(=S)NC(=O)c2ccco2)cc1	2	1	-4	-5	9	5
NC(=O)c1cc(S(=O)(=O)Nc2ccc(OC(F)(F)F)cc2)cs1	-14	-11	8	3	7	19
Cc1c(C=O)c2ccccn2c1C(=O)c1ccccc1Cl	-10	-17	15	55*	-3	0
CCc1ccc(N(CC(=O)NC(C)(C)C)C(=O)CCC(=O)Nc2ccccn2)cc1	-8	-7	1	5	-2	2
CC(C)Cn1c(N)c(C(=O)COC(=O)CCc2nc3ccccc3s2)c(=O)n(C)c1=O	-35	-21	32*	14	9	23
O=C(Nc1cccnc1)c1cc(Br)c(Br)s1	-14	6	4	-28	26*	26
Nc1cccc(N2C(=O)c3cccc4c(N)ccc(c34)C2=O)c1	-11	-12	8	4	21	39*
Oc1ccccc1/C=N/Nc1nc2ccccc2o1	-4	-5	-5	-17	-4	2
c1ccc2c(c1)nnn2CNc1nccs1	3	22*	-6	-8	-1	1
Cc1cnc(NC(=O)CSc2ncc(-c3ccccc3)n2Cc2ccco2)s1	-28	0	8	-4	26*	10
CCC(C)Sc1ccc(-c2nc3ccc(C)cn3c2NCc2ccccc2)cc1OC (stereo unspecified)	-38	-5	24	44*	-7	10
Cc1cc(O)c(-c2cc(C(=O)Nc3ccc(S(=O)(=O)N4CCOCC4)cc3)[nH]n2)cc1C	-1	-16	2	20	6	17
COc1ccccc1C(=O)N/C(=C\c1cn(S(=O)(=O)N(C)C)c2ccccc12)C(=O)N1CCN(C)CC1	-11	1	4	-25	2	17
CC(O)[C@@H](C(=O)N1CCNCC1)n1cc(CCCCN)nn1 (stereo partly specified)	-5	-20	-7	9	1	+
CNC(=O)c1ccc(NC(=O)CC2SC(N3CCCC3)=NC2=O)cc1 (stereo unspecified)	2	22*	-4	-2	4	2
CC1(C(=O)NS(=O)(=O)c2cccc(OC(F)F)c2)CCN1C(=O)CC(c1ccccc1)c1ccccc1 (stereo unspecified)	6	1	-11	-1	0	1
COC(=O)[C@H](Cc1ccccc1)NC(=O)C1CCN(C(=O)[C@H](C)NS(=O)(=O)c2ccc(C)cc2)CC1	4	3	0	4	-6	0
COc1ccc(CNC(=O)C(=O)NCC2OCCN2S(=O)(=O)c2ccccc2)cc1 (stereo unspecified)	4	-1	-4	0	1	2
CCCCCC(=O)Nc1cc(S(=O)(=O)N2CCCCC2)ccc1N1CCOCC1	5	1	8	-7	-4	0
CCC(C)n1c(=O)c(C(=O)Nc2ccccc2S(N)(=O)=O)c(O)c2ccccc21 (stereo unspecified)	27*	7	-11	-2	-1	0
O=C(Cn1c(=O)cnc2ccccc21)NCC(=O)Nc1ccc(F)c(F)c1	-2	9	-4	-26	-1	2
CCCCCCCCN1C(=O)[C@H](CC(=O)N2CCOCC2)C[C@@]2(C(=O)OCC)CCCC=C12	14	5	-14	-5	-3	-3
O=C1CCCN1CCCNS(=O)(=O)c1cccs1	-1	4	7	13	-1	1
COc1ccc(/C=N/N=C2/NC(=O)C(CC(=O)O)S2)cc1OS(=O)(=O)c1ccccc1 (stereo unspecified)	-4	-1	7	-2	2	-1
